Publication PMC9929523 (International Journal for Parasitology: Drugs and Drug …, 2023)
Values joined by “and” are separate entries in the source; they are usually repeats but may differ in a detail not shown here. Equal entries are not always repeated. Where two headings read alike, the source gives them in different places.

Assays:
Mouse pharmacokinetics = format: in vivo
Formulation solubility = format: physicochemical
In short: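 The aim was an oral dosing vehicle. Co-solvent solutions (polyethylene glycol or ethanol) were checked for precipitation by diluting 1:10 into saline. A 10 mg/ml solution was prepared in 100 mM acetate buffer, pH 4.5.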

[1] = Hepatic microsomal stability; format: in vitro ADME; details: mouse, liver microsomes, pH 7.4, intrinsic clearance, 1 μM OXA, 0.2 mg protein per ml
In short: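 Test compound (1 μM) incubated with mouse hepatic microsomes at 1, 0.5 and 0.2 mg/mL in 100 mM potassium phosphate, pH 7.4. Samples filtered and analysed by LC-MS/MS. Log-transformed data gave half-life. CLint (μl/min/mg) = ln2 × incubation volume / (half-life × mg protein). Unbound CLint came from the y-intercept of microsomal concentration vs 1/CLint.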

Schistosoma mansoni = test: S. mansoni killing in vitro; format: cell-based
In short: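 Hamster-derived adult male worms, 10 per well, in DMEM with 10% heat-inactivated FBS and antibiotic/antimycotic. Dosed within 2–4 h of harvest from 100X DMSO spikes: 0–143 μM, triplicate, 45 min at 37 °C, 5% CO2. Second set used 143 μM or DMSO for 15, 30 or 45 min. Worms washed thrice and cultured 14 days, medium changed every other day. Daily survival scored by motility, shedding, opacity and tegument blebbing; Kaplan-Meier curves.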

[2] = Estimation of human hepatic inlet; format: in vivo
[3] = Clinical human OXA pharmacokinetics; format: in vivo; details: 40 mg/kg dose, assuming dose proportionality
P-gp efflux transporter = test: Tissue distribution in P-gp knockout mice; format: in vivo, mouse; details: wild-type vs P-gp knockout mice, 4 h after 100 mg/kg oral dose
[4] = Blood to plasma ratio, Rb; format: in vitro ADME; details: female, C57Bl/6J, mouse, fresh heparinized whole blood and fresh plasma
In short: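 Heparinized whole blood from female C57Bl/6J mice and matching fresh plasma were each spiked from a 10 mM DMSO stock to a final 5 μM and held 30 min at 37 °C. Samples were spun at 8000×g for 3 min, extracted into ACN/MeOH with diclofenac internal standard, and measured by LC-MS/MS. Rb = concentration in directly spiked plasma / concentration in plasma from spiked blood.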

[5] = ref Daneshmend and Homeida, 1987, cited from earlier work
[6] = Tissue distribution in wild-type C57Bl/6J mice; format: in vivo, mouse; details: 4-h time point, 100 mg/kg oral dose
[7] = Estimation of mouse hepatic inlet
schistosomiasis = details: sub-Saharan Africa; ref Doenhoff et al., 2009; cited from earlier work
S. mansoni = details: meta-analysis, S. mansoni infections; ref Zwang and Olliaro, 2014; cited from earlier work
S. haematobium = details: meta-analysis, S. haematobium infections; ref Zwang and Olliaro, 2014; cited from earlier work
[8] = female, C57Bl/6J, mouse, plasma, iv, 3 mg/kg
[9] = female, C57Bl/6J, mouse, plasma, po, 100 mg/kg, pH 4.5
[10] = patients n = 9, single oral dose 1000 mg
[11] = 100 mg/kg PO acetate buffer, WinNonlin one-compartment model
[12] = 100 mg/kg PO acetate buffer, method of residuals

Compound: CC(C)NCC1CCc2cc(CO)c([N+](=O)[O-])cc2N1 (stereo not drawn) [OXA, oxamniquine]
- Cl clearance (Mouse pharmacokinetics; 100 mg/kg PO, 100 mM acetate buffer pH 4.5): 159 ± 3 mL/min/kg
- AUC(0-inf) (Mouse pharmacokinetics; [8]): 1.1 µM·h
- Cmax (Mouse pharmacokinetics; [8]): 2.2 ± 0.1 µM
- Tmax (Mouse pharmacokinetics; [8]): 5 min
- clearance (Mouse pharmacokinetics; [8]): 157 ± 3 mL/min/kg
- half-life (Mouse pharmacokinetics; [8]): 51 ± 6 min
- AUC(0-inf) (Mouse pharmacokinetics; [9]): 26.1 ± 1.7 µM·h
- CL/F (Mouse pharmacokinetics; [9]): 230 ± 14 mL/min/kg
- Cmax (Mouse pharmacokinetics; [9]): 11.8 ± 1.6 µM
- Tmax (Mouse pharmacokinetics; [9]): 50 min
- bioavailability (Mouse pharmacokinetics; [9]): 69.5 ± 5.3%
- half-life (Mouse pharmacokinetics; [9]): 58 ± 6 min
- solubility dependence on pH (Formulation solubility): increases at low pH
- stable solution concentration (Formulation solubility; 100 mM acetate buffer, pH 4.5): 10 mg/mL
- microsomal CLint at 1 μM [1]: 196 µL/min/mg
- worm killing at lower concentrations (Schistosoma mansoni; 35.75 μM and 14.3 μM, 45 min exposure, 14 days): minimal worm killing
- worm survival (Schistosoma mansoni; 71.5 μM, 45 min exposure, 14 days): significantly reduced
- worm survival (Schistosoma mansoni; 143 μM, 45 min exposure, 14 days): significantly reduced
- worm killing (Schistosoma mansoni; 143 μM, 45 min exposure, adult male worms, 14 days): 90%
- efficacy of worm killing with shorter exposure times (Schistosoma mansoni; 143 μM, exposure 15 and 30 min): maintained
- rate of absorption in the human intestine [2]: approximately 2.5 % per minute
- expected maximal plasma levels [3]: 9 to 14 µM
- impact of efflux transporter P-gp on tissue distribution (P-gp efflux transporter): no indication that the efflux transporter P-gp impacts tissue distribution
- blood plasma ratio at 30 min, 5 μM [4]: 1.6
- peak plasma concentrations ([5]; human, approximately 20 mg/kg oral dose): 4 to 7 µM
- AUC(0-∞) [5, 10]: 20.2 ± 4.9 µM·h
- Cmax [5, 10]: 4.5 ± 0.9 µM
- T1/2 [5, 10]: 151 ± 23 min
- Tmax [5, 10]: 103 ± 12 min
- bile concentration relative to liver tissue [6]: 15 fold
- Inlet Concentration (portal) [7, 11]: 118 µM and 118 ± 10 µM
- ka absorption rate constant [7, 11]: 0.043 min⁻¹
- Inlet Concentration (portal) [7, 12]: 132 µM and 132 ± 11 µM
- ka absorption rate constant [7, 12]: 0.049 min⁻¹
- k el ([7]; C57Bl/6J, mouse, in vivo, po, 100 mg/kg, ke elimination rate constant, 100 mg/kg PO acetate buffer, method of residuals): 0.0002 s⁻¹
- fraction orally absorbed (Fa x Fg) ([7]; mouse, true value could range between 0.7 and 1): 0.7

Compound: O=C(C1CCCCC1)N1CC(=O)N2CCc3ccccc3C2C1 (stereo not drawn) [praziquantel]
- cure rates (schistosomiasis): 60–90%
- cure rate (S. mansoni): 76.7%
- cure rate (S. haematobium): 77.1%
